Calls of active or inactive are those of the source. The calls are words filed in the database; no cut-off is given here.
Assays:
DU-145 [1] = assay: Cytotoxicity against human DU145 cells at 10 uM after 2 days by MTT assay; assay type: functional; conditions: DU-145, 48 h
HT-29 [2] = assay: Cytotoxicity against human HT-29 cells at 10 uM after 2 days by MTT assay; assay type: functional; conditions: HT-29, 48 h
HCT-116 [3] = assay: Cytotoxicity against human HCT116 cells at 10 uM after 2 days by MTT assay; assay type: functional; conditions: HCT-116, 48 h
[4] = Cytotoxicity against human A375P cells at 10 uM after 2 days by MTT assay; assay type: functional; conditions: 48 h
DU-145 [5] = assay: Cytotoxicity against human DU145 cells after 2 days by MTT assay; assay type: functional, cell-based; conditions: DU-145, 48 h
Outline: (§1)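 Cells grown in RPMI 1640 with 10% heat-inactivated FBS at 37 °C and 5% CO2. Seeded at 3 × 10³ cells/well, then given a range of sample concentrations in duplicate for two days. Read by MTT-type dye and solubilization/stop solution, left overnight at room temperature to dissolve formazan, with OD at 570 nm.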

HT-29 [6] = assay: Cytotoxicity against human HT-29 cells after 2 days by MTT assay; assay type: functional, cell-based; conditions: HT-29, 48 h; outline: as §1
HCT-116 [7] = assay: Cytotoxicity against human HCT116 cells after 2 days by MTT assay; assay type: functional, cell-based; conditions: HCT-116, 48 h; outline: as §1
[8] = Cytotoxicity against human A375P cells after 2 days by MTT assay; assay type: functional, cell-based; conditions: 48 h; outline: as §1
MCF7 [9] = assay: Cytotoxicity against human MCF7 cells after 2 days by MTT assay; assay type: functional, cell-based; conditions: MCF7, 48 h; outline: as §1
MCF7 [10] = assay: Cytotoxicity against human MCF7 cells at 10 uM after 2 days by MTT assay; assay type: functional; conditions: MCF7, 48 h
[11] = target: T1, Heat shock protein HSP90 (Homo sapiens) (UniProt P07900+P08238); assay: Inhibition of HSP90 in human MCF7 cells assessed as reduction of Her2 protein level at 5 uM after 24 hrs by Western blotting relative to control; assay type: cell-based
Outline: (§2)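 MCF-7 cells seeded at 10⁵ cells/well and grown to 60% confluency. Treated with compounds at 5 µM in 0.4% DMSO for 24 h, with DMSO alone as control. Her2 and Hsp70 levels detected by western blot.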

[12] = target: T1, Heat shock protein HSP90 (Homo sapiens); assay: Inhibition of HSP90 in human MCF7 cells assessed as induction of HSP70 expression at 5 uM after 24 hrs by Western blotting; assay type: cell-based; outline: as §2

| SMILES | inhibition at 10 µM (DU-145 [1]) [%] | inhibition at 10 µM (HT-29 [2]) [%] | inhibition at 10 µM (HCT-116 [3]) [%] | inhibition at 10 µM [4] [%] | IC50 (DU-145 [5]) [µM] | IC50 (HT-29 [6]) [µM] | IC50 (HCT-116 [7]) [µM] | IC50 [8] [µM] | IC50 (MCF7 [9]) [µM] | inhibition at 10 µM (MCF7 [10]) [%] | inhibition [11] [%] | inhibition [12] |
| --- | --- | --- | --- | --- | --- | --- | --- | --- | --- | --- | --- | --- |
| Fc1ccc2nc(NCCN3CCOCC3)nc(NCc3ccco3)c2c1 | 27.8 | 9.68 | 12.8 | 28.6 |  |  |  |  |  |  |  |  |
| COc1ccc(Nc2nc(NCc3ccco3)c3cc(F)ccc3n2)cc1 | 55.4 | 86.2 | 74 |  | 11.6 | 4.34 | 6.15 | 7.66 |  |  |  |  |
| c1coc(CNc2nc(NCCCN3CCOCC3)nc3ccccc23)c1 |  |  |  |  | 79.9 | 23.9 |  |  |  |  |  |  |
| Clc1cccc(N2CCN(CCCCNc3nc(NCc4ccco4)c4ccccc4n3)CC2)c1Cl | 94.3 | 94.8 | 94.7 |  | 3.87 | 3.37 | 3.2 | 3.75 | 2.97 | 95.8 | > 50 | Active |
| Fc1ccc2nc(NCCCCN3CCOCC3)nc(NCc3ccco3)c2c1 | 57.6 | 76.8 | 82 | 62 | 6.46 | 1.36 | 2.14 | 4.44 |  |  |  |  |
| c1coc(CNc2nc(NCCCCN3CCOCC3)nc3ccccc23)c1 | 52.3 | 68.7 | 79.8 | 59.2 | 6.24 | 1.34 | 2.1 | 5.23 |  |  |  |  |
| Cc1cccc(N2CCN(CCCCNc3nc(NCc4ccco4)c4cc(F)ccc4n3)CC2)c1C | 93.4 | 96.1 | 97.4 | 97.5 | 3.32 | 1.83 | 0.82 | 3.28 | 3.13 | 97.7 | < 50 | Active |
| COc1cccc2c1C(=O)c1c(O)c3c(c(O)c1C2=O)C[C@@](O)(C(=O)CO)C[C@@H]3O[C@H]1C[C@H](N)[C@H](O)[C@H](C)O1 [DOXORUBICIN] |  |  |  |  |  | 0.82 |  |  |  |  |  |  |
| CCCCCNc1nc(NCc2ccco2)c2cc(F)ccc2n1 | 83.6 |  | 94.2 |  | 7.24 | 4.03 | 4.1 | 7.34 |  | 94.4 |  |  |
| Cc1cccc(N2CCN(CCCCNc3nc(NCc4ccco4)c4ccccc4n3)CC2)c1C | 93.6 | 94.2 | 94.3 |  | 1.07 | 0.86 | 0.84 | 3.9 | 3.14 | 95.8 | > 50 | Active |
| CCN(CC)CCNc1nc(NCc2ccco2)c2cc(F)ccc2n1 | 26.6 | 27.5 | 26.4 | 7.67 |  |  |  |  |  |  |  |  |
| COc1ccc(Nc2nc(NCc3ccco3)c3ccccc3n2)cc1 |  |  |  |  | 35 | 12.2 |  |  |  | 64.5 |  |  |
| CN(C)CCNc1nc(NCc2ccco2)c2ccccc2n1 | 20 | 21.7 |  |  |  |  |  |  |  |  |  |  |
| Clc1cccc(N2CCN(CCCNc3nc(NCc4ccco4)c4ccccc4n3)CC2)c1Cl | 93.2 | 94.1 | 94.5 |  | 3.71 | 3.37 | 3.36 | 3.36 | 2.98 | 95.8 | > 50 | Active |
| CCCCNc1nc(NCc2ccco2)c2ccccc2n1 | 89.9 | 92.3 | 94.8 |  | 4.99 | 2.94 | 5.47 | 9.2 |  | 66.7 |  |  |
| Cc1cccc(N2CCN(CCCNc3nc(NCc4ccco4)c4ccccc4n3)CC2)c1C | 91.5 | 94 | 93.2 |  | 0.93 | 0.84 | 0.77 | 3.04 | 3.31 | 95.9 | < 50 | Active |
| Fc1ccc2nc(NCCCCN3CCN(c4cccc(Cl)c4Cl)CC3)nc(NCc3ccco3)c2c1 | 95.5 | 96.3 | 97.1 | 97.3 | 0.67 | 0.39 | 0.52 | 2.65 |  |  |  |  |
| CN(C)CCCNc1nc(NCc2ccco2)c2ccccc2n1 |  |  |  |  | 51 | 4.45 |  |  |  |  |  |  |
| c1coc(CNc2nc(NCCCN3CCCC3)nc3ccccc23)c1 | 40.1 | 87.5 | 67.5 |  | 35.3 | 6.01 | 16.1 | 19.4 |  |  |  |  |
| CCCCCNc1nc(NCc2ccco2)c2ccccc2n1 |  |  |  |  | 11.5 | 6.73 |  |  |  |  |  |  |
| CCN(CC)CCNc1nc(NCc2ccco2)c2ccccc2n1 | 28.5 | 75.1 | 62.6 |  | > 100 | 11.3 | 25.9 | 34.9 |  |  |  |  |
| CCCCNc1nc(NCc2ccco2)c2cc(F)ccc2n1 | 75.4 | 88.1 | 87.8 |  | 5.91 | 3.04 | 4.31 | 8.48 |  |  |  |  |
| Fc1ccc2nc(NCCCN3CCOCC3)nc(NCc3ccco3)c2c1 | 26.7 | 83.1 | 52.1 |  | > 100 | 9.32 | 25.3 | 22.5 |  |  |  |  |
| Fc1ccc2nc(NCCN3CCN(c4cccc(Cl)c4Cl)CC3)nc(NCc3ccco3)c2c1 |  |  |  |  |  |  | 1.01 | 2.42 |  | 95.5 |  |  |
| c1coc(CNc2nc(NCCN3CCOCC3)nc3ccccc23)c1 |  |  |  |  |  |  |  |  | 2.12 | 95.8 |  |  |
| Cc1cccc(N2CCN(CCCNc3nc(NCc4ccco4)c4cc(F)ccc4n3)CC2)c1C | 95.9 | 96.7 | 97.3 | 97.6 | 2.66 | 1.05 | 1.14 | 2.83 |  |  |  |  |
| CCCCNc1nc(NCc2ccco2)c2cccc(F)c2n1 |  |  |  |  |  |  | 1.33 | 2.63 |  | 87 |  |  |
